Data from ChEMBL document CHEMBL1128177, “A 3-amino-4-hydroxy-3-cyclobutene-1,2-dione-containing glutamate analogue exhibiting high affinity to excitatory amino acid receptors” (J Med Chem, 1995).

Columns and labels:
Rattus norvegicus [1] = organism: Rattus norvegicus; assay: (§1) Inhibition of stimulus-evoked kainate/AMPA receptor responses in CA1 pyramidal cells of the rat hippocampus before QUIS exposure.; assay type: functional
How it was run: (§2)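 Schaffer collateral-evoked CA1 field potential in 500 µm rat hippocampal slices, recording medium with 2.4 mM Mg2+, 34 °C. IC50 from 4-min doubling concentration steps, interpolated at 50% peak-amplitude loss; mean of ≥4 experiments. Measured first, then after 5 min 16 μM L-quisqualic acid and washout, then again after 5 min 2 mM L-α-aminoadipic acid and washout.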

Rattus norvegicus [2] = organism: Rattus norvegicus; assay: (§3) Inhibition of stimulus-evoked kainate/AMPA receptor responses in CA1 pyramidal cells of the rat hippocampus after QUIS exposure.; assay type: functional; how it was run: as §2
[3] = target: T1, Glutamate NMDA receptor (Rattus norvegicus) (UniProt P35439+Q00959+Q00960+Q00961+Q62645+Q8VHN2+Q9R1M7); assay: (§4) Inhibition of stimulus-evoked CA1 pyramidal cell NMDA receptor of the rat hippocampus.; assay type: functional, tissue-based
How it was run: (§5)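 Transverse hippocampal slices (500 µm) from 30-50 day male Sprague-Dawley rats. Schaffer collateral stimulation at 0.1 ms, 4-30 V, 0.1 Hz. Extracellular field potential peak amplitude recorded in CA1 stratum radiatum at 34 °C. Medium held 0.1 mM Mg2+ plus 10 μM CNQX to isolate NMDA responses. Drug doubled every 4 min from subthreshold until >70% decline or 8 mM. IC50 interpolated from the log concentration plot; mean of ≥4 experiments.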

Rattus norvegicus [4] = organism: Rattus norvegicus; assay: Inhibition of stimulus-evoked response in lateral perforant path of the rat hippocampus.
Glutamate NMDA receptor [5] = assay: Inhibition of stimulus-evoked […] NMDA receptor response in lateral perforant path of the rat hippocampus.; assay type: functional, tissue-based
How it was run: (§6)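 Rat hippocampal slices (500 µm, male Sprague-Dawley, 30-50 days) with perforant path stimulation (0.1 ms, 4-30 V, 0.1 Hz). Field potential recorded in the dentate granule cell synaptic field of the lateral or medial perforant path at 34 °C. Drug doubled every 4 min from subthreshold up to >70% inhibition or 8 mM. IC50 interpolated from fractional peak amplitude vs log concentration; mean of ≥4 experiments.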

Rattus norvegicus [6] = organism: Rattus norvegicus; assay: as §3; assay type: functional, organism-based; how it was run: as §2
Glutamate NMDA receptor [7] = assay: as §4; assay type: functional, tissue-based; how it was run: as §5
Rattus norvegicus [8] = organism: Rattus norvegicus; assay: as §1; assay type: functional, organism-based; how it was run: as §2
[9] = target: T1, Glutamate NMDA receptor (Rattus norvegicus); assay: Inhibition of stimulus-evoked […] NMDA receptor response in medial perforant path of the rat hippocampus.; assay type: functional, tissue-based; how it was run: as §6
Rattus norvegicus [10] = organism: Rattus norvegicus; assay: Inhibition of stimulus-evoked kainate/AMPA receptor responses in CA1 pyramidal cells of the rat hippocampus after reversal with alpha AA.; assay type: functional; how it was run: as §2

Row | C50 [3] | C50 (Rattus norvegicus [4]) | IC50 (Glutamate NMDA receptor [5]) | IC50 (Rattus norvegicus [6]) | IC50 (Glutamate NMDA receptor [7]) | IC50 (Rattus norvegicus [8]) | C50 [9] | Structure (SMILES) | C50 (Rattus norvegicus [1]) | C50 (Rattus norvegicus [2]) | C50 (Rattus norvegicus [10])
1 | 3.5 mM | > 10 mM |  |  |  |  |  | Cl.NCC/N=c1\c(O)c(O)c1=O | >10 mM | >10 mM | 
2 |  |  | > 10 mM | > 10 mM | 5.3 mM | > 10 mM |  | NCCC/N=c1\c(O)c(O)c1=O |  |  | 
3 | 0.01 mM | 0.0034 mM |  |  |  |  | 0.0059 mM | N[C@@H](C/N=c1\c(O)c(O)c1=O)C(=O)O | 0.0011 mM | 0.00055 mM | 0.001 mM
